Assay results taken from ChEMBL document CHEMBL2057168, “(1aR,5aR)1a,3,5,5a-Tetrahydro-1H-2,3-diaza-cyclopropa[a]pentalene-4-carboxylic acid (MK-1903): a potent GPR109a agonist that lowers free fatty acids in humans” (J Med Chem, 2012).
Activity calls are given as the source filed them. The rule behind the calls is not given here.

What was measured:
[1] = target: Hydroxycarboxylic acid receptor 3 (Homo sapiens) (UniProt P49019); experiment: Agonist activity at human GPR109b assessed as decrease in forskolin-stimulated cAMP production by HTRF assay; type: functional
[2] = Oral bioavailability in mouse; type: ADME, organism-based; details: in vivo
[3] = system: Rattus norvegicus; experiment: Dose normalized AUC in Sprague-Dawley rat at 10 mg/kg, po; type: ADME, organism-based; design: dose 10 mg/kg, route oral; details: in vivo
Method in brief: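 Male Sprague-Dawley rats were dosed at 10 mg/kg po or 2 mg/kg iv in 80% PEG400/20% phosphate-buffered saline, fasted overnight before the oral dose. Jugular blood was sampled serially from 0.25 to 21 h over 24 h, and heparinized plasma was prepared. Drug was assayed by HPLC/MS/MS (quantitation range 1–2000 ng/mL).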

[4] = Terminal half life in dog; type: ADME, organism-based, Canis lupus familiaris; details: in vivo, read-out: beta t1/2 (converted)
[5] = Oral bioavailability in dog; type: ADME, organism-based, Canis lupus familiaris; details: in vivo
[6] = Plasma clearance in rhesus monkey; type: ADME, organism-based, Macaca mulatta
[7] = Oral bioavailability in rhesus monkey; type: ADME, organism-based, Macaca mulatta; details: in vivo
[8] = system: Homo sapiens; experiment: Antidyslipedic activity in human assessed as decrease in free fatty acid level at 50 to 200 mg, po administered as a single dose measured after 1 to 2 hrs relative to placebo control; type: functional; design: scale not given: the % may be the effect or the level left
[9] = system: Homo sapiens; experiment: Antidyslipedic activity in human assessed as decrease in free fatty acid level at 50 to 200 mg, po administered as a single dose measured up to 8 hrs relative to placebo control; type: functional, organism-based
[10] = system: Homo sapiens; experiment: Antidyslipedic activity in human assessed as decrease in free fatty acid level at 50 to 200 mg, po administered as a single dose measured after 8 hrs relative to placebo control; type: functional, organism-based
[11] = system: Homo sapiens; experiment: Activation of GPR109a receptor in human assessed as PGD2 metabolite level in urine at 10 to >10 mg, po; type: functional, organism-based
[12] = AUC (0 to 8 hrs) in human at 150 mg, po TID administered on day 1 followed by 2-days wash out period after which dosing continued up to day 11 measured on day 4; type: ADME, organism-based; design: time < 8 hr, dose 150 mg, route oral; details: plasma
Method in brief: (§1)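 Double-blind, placebo-controlled, randomized dose-escalation study in healthy male volunteers, six cohorts of eight (six active, two placebo). Oral dose on day 1, two-day washout, then dosing days 4–11; the 200 mg qd cohort was titrated over days 1–4. Venous blood taken predose and at 0.5–12 h on days 1, 4 and 11; plasma drug measured. τ 12 h (bid), 24 h (qd), 8 h (tid), 6 h (qid).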

[13] = AUC (0 to 8 hrs) in human at 150 mg, po TID administered on day 1 followed by 2-days wash out period after which dosing continued up to day 11 measured on day 11; type: ADME, organism-based; design: time < 8 hr, dose 150 mg, route oral; details: plasma; method in brief: as §1
[14] = Tmax in human at titreated po dose administered from day 1 to 4 followed by 200 mg, po QD administered up to day 11 measured on day 4; type: ADME, organism-based; details: in vivo
Method in brief: (§2)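 Double-blind, placebo-controlled, randomized multiple oral dose study in healthy male volunteers (cohorts of eight; six active, two placebo). Dose given on day 1, then a two-day washout, then dosing days 4–11; for the QD arm, subjects were titrated over days 1–4. Venous plasma sampled predose and 0.5, 1, 1.5, 2, 4, 6, 8, 10, 12 h postdose on days 1, 4 and 11. Tmax reported as median (min–max).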

[15] = Apparent half life in human at 100 mg, po BID administered on day 1 followed by 2-day wash out period after which dosing continued up to day 11 measured on day 11; type: ADME, organism-based; details: in vivo, read-out: t1/2(app) (converted); method in brief: as §1
[16] = Apparent half life in human at titreated po dose administered from day 1 to 4 followed by 200 mg, po QD administered up to day 11 measured on day 11; type: ADME, organism-based; details: in vivo, read-out: t1/2(app) (converted); method in brief: as §1
[17] = system: Homo sapiens; experiment: Toxicity in human assessed as occurrence of flushing at 10 to >10 mg administered for 1 to 2 days as divided dose; type: organism-based; details: in vivo
Method in brief: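 Healthy volunteers scored subject-reported flushing with a flushing symptoms questionnaire after single oral doses and during repeat divided daily dosing.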

[18] = system: Homo sapiens; experiment: Antidyslipidemic activity in dyslipidemia patient assessed as decrease in free fatty acid level at 150 mg administered TID during four week study; type: functional, organism-based
[19] = system: Homo sapiens; experiment: Antidyslipidemic activity in dyslipidemia patient assessed as change in HDL-c level at 150 mg administered TID during four week study relative to control; type: functional
[20] = Cmax in human at 50 mg, po BID administered on day 1 followed by 2-day wash out period after which dosing continued up to day 11 measured on day 1; type: ADME, organism-based; design: dose 50 mg, route oral; details: in vivo
Method in brief: (§3)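 Healthy male volunteers took part in a double-blind, randomized, placebo-controlled dose-escalation study, with cohorts of 8 (6 on drug, 2 on placebo). Each subject got an oral dose on day 1, then a 2-day washout, then dosing on days 4–11. The 200 mg qd group was titrated over days 1–4. Venous plasma was sampled predose and 0.5–12 h postdose on days 1, 4 and 11, and predose on days 5–10 for troughs.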

[21] = Cmax in human at 100 mg, po BID administered on day 1 followed by 2-day wash out period after which dosing continued up to day 11 measured on day 1; type: ADME, organism-based; design: dose 100 mg, route oral; details: in vivo; method in brief: as §1
[22] = Cmax in human at 150 mg, po TID administered on day 1 followed by 2-days wash out period after which dosing continued up to day 11 measured on day 11; type: ADME, organism-based; design: dose 150 mg, route oral; details: in vivo; method in brief: as §3
[23] = Cmin in human at 50 mg, po BID administered on day 1 followed by 2-day wash out period after which dosing continued up to day 11 measured on day 11 at 12 hrs; type: ADME, organism-based; details: in vivo, read-out: Cmin; method in brief: as §3
[24] = Cmin in human at 100 mg, po BID administered on day 1 followed by 2-day wash out period after which dosing continued up to day 11 measured on day 11 at 12 hrs; type: ADME, organism-based; details: in vivo, read-out: Cmin
Method in brief: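 Healthy male volunteers, double-blind placebo-controlled randomized dose escalation; cohorts of eight (six active, two placebo). Oral dose on day 1, two-day washout, then dosing days 4–11. Venous blood predose and 0.5, 1, 1.5, 2, 4, 6, 8, 10, 12 h postdose on days 1, 4 and 11 for plasma drug; dosing interval (τ) 12 h for BID, 8 h for TID; Ctrough taken at end of interval.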

[25] = Cmin in human at 150 mg, po BID administered on day 1 followed by 2-day wash out period after which dosing continued up to day 11 measured on day 11 at 12 hrs; type: ADME, organism-based; details: in vivo, read-out: Cmin; method in brief: as §3
[26] = Cmin in human at 150 mg, po TID administered on day 1 followed by 2-days wash out period after which dosing continued up to day 11 measured on day 4 at 8 hrs; type: ADME, organism-based; details: in vivo, read-out: Cmin; method in brief: as §3
[27] = Cmin in human at titreated dose from day 1 to 4 followed by 200 mg, po QD administered up to day 11 measured on day 4 at 12 hrs; type: ADME, organism-based; details: in vivo, read-out: Cmin; method in brief: as §3
[28] = Cmin in human at 175 mg, po QID administered on day 1 followed by 2-days wash out period after which dosing continued up to day 11 measured on day 11 at 6 hrs; type: ADME, organism-based; details: in vivo, read-out: Cmin; method in brief: as §3
[29] = Tmax in human at 50 mg, po BID administered on day 1 followed by 2-day wash out period after which dosing continued up to day 11 measured on day 4; type: ADME, organism-based; details: in vivo; method in brief: as §2
[30] = Tmax in human at 100 mg, po BID administered on day 1 followed by 2-day wash out period after which dosing continued up to day 11 measured on day 11; type: ADME, organism-based; details: in vivo; method in brief: as §2

Sequence of Hydroxycarboxylic acid receptor 3 (Homo sapiens) (P49019 whole entry): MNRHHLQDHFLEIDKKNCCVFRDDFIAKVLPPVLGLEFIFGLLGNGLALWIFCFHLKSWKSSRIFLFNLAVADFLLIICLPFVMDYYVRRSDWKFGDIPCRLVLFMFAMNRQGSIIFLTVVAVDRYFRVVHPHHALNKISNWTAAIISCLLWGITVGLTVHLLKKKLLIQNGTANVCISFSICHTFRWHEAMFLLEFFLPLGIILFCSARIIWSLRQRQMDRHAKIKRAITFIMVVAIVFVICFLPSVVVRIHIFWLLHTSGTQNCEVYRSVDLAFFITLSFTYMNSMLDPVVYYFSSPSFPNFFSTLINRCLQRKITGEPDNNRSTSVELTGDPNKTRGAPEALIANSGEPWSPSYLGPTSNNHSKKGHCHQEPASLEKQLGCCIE

In the case of `O=C(O)c1n[nH]c2c1C[C@H]1C[C@@H]21`, the Activity [1] is reported as “inactive”, the bioavailability [2] is reported as 40% and the AUC/dose [3] is reported as 5.1 µM·kg·h/mg. For the same compound, the half-life [4] was 3.4 h, the bioavailability [5] was 100% and the clearance [6] was 5.1 mL/min/kg. The bioavailability [7] was 39%, the Activity [8] was 90% and the Activity [9] was “Active”. For the same compound, the Activity [10] was “inactive”, the Activity [11] was “Active” and the AUC at 8 h [12] was 0.0885 µM·h. It also gave an AUC at 8 h [13] of 0.0879 µM·h, a Tmax [14] of 1.5 h and a half-life [15] of 2.2 h. For the same compound, the half-life [16] was 4.6 h, the Activity [17] was “Non-toxic” and the Activity [18] was “Active”. It also gave an Activity [19] of 4.6%, a Cmax [20] of 12.3 nM and a Cmax [21] of 31.5 nM. For the same compound, the Cmax [22] was 44.9 nM, the concentration at 12 h [23] was 0.045 nM and the concentration at 12 h [24] was 0.104 nM. It also gave a concentration at 12 h [25] of 0.208 nM, a concentration at 8 h [26] of 0.583 nM and a concentration at 12 h [27] of 0.244 nM. For the same compound, the concentration at 6 h [28] was 2.86 nM, the Tmax [29] was 1.25 h and the Tmax [30] was 0.5 h.
